Experimental data taken from ChEMBL document CHEMBL1649392, “Synthesis of substituted 3-amino-N-phenyl-1H-indazole-1-carboxamides endowed with antiproliferative activity” (Eur J Med Chem, 2011).

How the values were obtained:
Assay type in all cases: functional
K562 = assay: Antiproliferative activity against human K562 cells after 48 hrs by sulforhodamine B assay; conditions: K562, 48 h
How it was run: (§1)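 NCI 60-cell-line panel covering nine cancer types (leukemia, non-small cell lung, colon, CNS, melanoma, ovarian, renal, prostate, breast). Compounds were first tested at a single dose, then in a five-dose screen (series starting 0.01, 0.1 …) if they met NCI threshold criteria. Reported per line: GI50 (molar concentration inhibiting 50% net growth), TGI (total growth inhibition) and LC50 (50% net cell death).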

MOLT-4 = assay: Antiproliferative activity against human MOLT4 cells after 48 hrs by sulforhodamine B assay; conditions: MOLT-4, 48 h; how it was run: as §1
A549 = assay: Antiproliferative activity against human A549 cells after 48 hrs by sulforhodamine B assay; conditions: A549, 48 h; how it was run: as §1
EKVX = assay: Antiproliferative activity against human EKVX cells after 48 hrs by sulforhodamine B assay; how it was run: as §1
HOP-92 = assay: Antiproliferative activity against human HOP92 cells after 48 hrs by sulforhodamine B assay; conditions: HOP-92, 48 h; how it was run: as §1
NCI-H322M = assay: Antiproliferative activity against human NCI-H322M cells after 48 hrs by sulforhodamine B assay; how it was run: as §1
NCI-H522 = assay: Antiproliferative activity against human NCI-H522 cells after 48 hrs by sulforhodamine B assay; conditions: NCI-H522, 48 h; how it was run: as §1
COLO 205 = assay: Antiproliferative activity against human COLO205 cells after 48 hrs by sulforhodamine B assay; conditions: COLO 205, 48 h; how it was run: as §1
HCC 2998 = assay: Antiproliferative activity against human HCC2998 cells after 48 hrs by sulforhodamine B assay; conditions: HCC 2998, 48 h; how it was run: as §1
HCT-116 = assay: Antiproliferative activity against human HCT116 cells after 48 hrs by sulforhodamine B assay; conditions: HCT-116, 48 h; how it was run: as §1
HCT-15 = assay: Antiproliferative activity against human HCT15 cells after 48 hrs by sulforhodamine B assay; conditions: HCT-15, 48 h; how it was run: as §1
KM12 = assay: Antiproliferative activity against human KM12 cells after 48 hrs by sulforhodamine B assay; conditions: KM12, 48 h; how it was run: as §1
SW-620 = assay: Antiproliferative activity against human SW620 cells after 48 hrs by sulforhodamine B assay; conditions: SW-620, 48 h
How it was run: (§2)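 NCI 60-cell-line panel screen: single dose 10 µM first, then 5-dose testing (0.01, 0.1, … molar series). For each line, GI50 is the molar concentration giving 50% inhibition of net cell growth, TGI gives total inhibition of net growth, and LC50 gives 50% net cell death. Method follows the NCI DTP protocol.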

SF-268 = assay: Antiproliferative activity against human SF268 cells after 48 hrs by sulforhodamine B assay; conditions: SF-268, 48 h; how it was run: as §1
SNB-19 = assay: Antiproliferative activity against human SNB19 cells after 48 hrs by sulforhodamine B assay; conditions: SNB-19, 48 h; how it was run: as §1
SNB-75 = assay: Antiproliferative activity against human SNB75 cells after 48 hrs by sulforhodamine B assay; conditions: SNB-75, 48 h; how it was run: as §1
SK-MEL-28 = assay: Antiproliferative activity against human SK-MEL-28 cells after 48 hrs by sulforhodamine B assay; conditions: SK-MEL-28, 48 h; how it was run: as §1
UACC-257 = assay: Antiproliferative activity against human UACC257 cells after 48 hrs by sulforhodamine B assay; conditions: UACC-257, 48 h; how it was run: as §2
UACC-62 = assay: Antiproliferative activity against human UACC62 cells after 48 hrs by sulforhodamine B assay; conditions: UACC-62, 48 h; how it was run: as §2
IGROV-1 = assay: Antiproliferative activity against human IGROV1 cells after 48 hrs by sulforhodamine B assay; conditions: IGROV-1, 48 h; how it was run: as §1
OVCAR-3 = assay: Antiproliferative activity against human OVCAR3 cells after 48 hrs by sulforhodamine B assay; conditions: OVCAR-3, 48 h; how it was run: as §1
OVCAR-4 = assay: Antiproliferative activity against human OVCAR4 cells after 48 hrs by sulforhodamine B assay; conditions: OVCAR-4, 48 h; how it was run: as §1
OVCAR-5 = assay: Antiproliferative activity against human OVCAR5 cells after 48 hrs by sulforhodamine B assay; conditions: OVCAR-5, 48 h; how it was run: as §1
OVCAR-8 = assay: Antiproliferative activity against human OVCAR8 cells after 48 hrs by sulforhodamine B assay; conditions: OVCAR-8, 48 h; how it was run: as §1
SK-OV-3 = assay: Antiproliferative activity against human SKOV3 cells after 48 hrs by sulforhodamine B assay; conditions: SK-OV-3, 48 h; how it was run: as §1
ACHN = assay: Antiproliferative activity against human ACHN cells after 48 hrs by sulforhodamine B assay; how it was run: as §1
CAKI-1 = assay: Antiproliferative activity against human Caki1 cells after 48 hrs by sulforhodamine B assay; conditions: CAKI-1, 48 h; how it was run: as §1
RXF 393 = assay: Antiproliferative activity against human RXF393 cells after 48 hrs by sulforhodamine B assay; conditions: RXF 393, 48 h; how it was run: as §1
SN12C = assay: Antiproliferative activity against human SN12C cells after 48 hrs by sulforhodamine B assay; how it was run: as §1
UO-31 = assay: Antiproliferative activity against human UO31 cells after 48 hrs by sulforhodamine B assay; conditions: UO-31, 48 h; how it was run: as §2
[1] = Antiproliferative activity against human Hs 578T cells after 48 hrs by sulforhodamine B assay; how it was run: as §1
[2] = read-out: LC50 (the source's name)

Nc1nn(C(=O)Nc2ccc(Cc3ccccc3)cc2)c2ccc(Cl)cc12
GI50 (K562): 0.0357 µM
LC50 (concentration causing 50% net cell death) (K562): > 100 µM
TGI (K562): 14.7 µM
GI50 (MOLT-4): 2.41 µM
TGI (MOLT-4): 55.3 µM
CC50 (MOLT-4; [2]): > 100 µM
GI50 (A549): 2.52 µM
TGI (A549): > 100 µM
CC50 (A549; [2]): > 100 µM
GI50 (EKVX): 3.19 µM
TGI (EKVX): 97.6 µM
CC50 (EKVX; [2]): > 100 µM
GI50 (HOP-92): 10.7 µM
LC50 (HOP-92): > 100 µM
TGI (HOP-92): 33.7 µM
GI50 (NCI-H322M): 18.2 µM
TGI (NCI-H322M): > 100 µM
CC50 (NCI-H322M; [2]): > 100 µM
GI50 (NCI-H522): 15.6 µM
LC50 (concentration causing 50% net cell death) (NCI-H522): > 100 µM
TGI (NCI-H522): > 100 µM
GI50 (COLO 205): 0.588 µM
LC50 (concentration causing 50% net cell death) (COLO 205): > 100 µM
TGI (COLO 205): 23.8 µM
GI50 (HCC 2998): 0.238 µM
TGI (HCC 2998): 1.53 µM
CC50 (HCC 2998; [2]): > 100 µM
GI50 (HCT-116): 0.467 µM
LC50 (concentration causing 50% net cell death) (HCT-116): 77.2 µM
TGI (HCT-116): 25.1 µM
GI50 (HCT-15): 0.0458 µM
LC50 (concentration causing 50% net cell death) (HCT-15): > 100 µM
TGI (HCT-15): > 100 µM
GI50 (KM12): 0.0726 µM
TGI (KM12): > 100 µM
CC50 (KM12; [2]): > 100 µM
GI50 (SW-620): 0.0565 µM
TGI (SW-620): 76.5 µM
CC50 (SW-620; [2]): > 100 µM
GI50 (SF-268): 13 µM
TGI (SF-268): 47.7 µM
CC50 (SF-268; [2]): > 100 µM
GI50 (SNB-19): 14.6 µM
TGI (SNB-19): 43.3 µM
CC50 (SNB-19; [2]): > 100 µM
GI50 (SNB-75): 14 µM
LC50 (concentration causing 50% net cell death) (SNB-75): 74.5 µM
TGI (SNB-75): 32.3 µM
GI50 (SK-MEL-28): 18.5 µM
TGI (SK-MEL-28): > 100 µM
CC50 (SK-MEL-28; [2]): > 100 µM
GI50 (UACC-257): 4.92 µM
TGI (UACC-257): > 100 µM
CC50 (UACC-257; [2]): > 100 µM
GI50 (UACC-62): 0.0412 µM
TGI (UACC-62): > 100 µM
CC50 (UACC-62; [2]): > 100 µM
GI50 (IGROV-1): 13.7 µM
TGI (IGROV-1): > 100 µM
CC50 (IGROV-1; [2]): > 100 µM
GI50 (OVCAR-3): 6.66 µM
TGI (OVCAR-3): 20.8 µM
CC50 (OVCAR-3; [2]): 48.2 µM
GI50 (OVCAR-4): 5.73 µM
TGI (OVCAR-4): 34.3 µM
CC50 (OVCAR-4; [2]): > 100 µM
GI50 (OVCAR-5): 18.8 µM
TGI (OVCAR-5): > 100 µM
CC50 (OVCAR-5; [2]): > 100 µM
GI50 (OVCAR-8): 14.9 µM
TGI (OVCAR-8): > 100 µM
CC50 (OVCAR-8; [2]): > 100 µM
GI50 (SK-OV-3): 15.8 µM
TGI (SK-OV-3): 50.5 µM
CC50 (SK-OV-3; [2]): > 100 µM
GI50 (ACHN): 0.0468 µM
TGI (ACHN): 17.4 µM
CC50 (ACHN; [2]): > 100 µM
GI50 (CAKI-1): 0.217 µM
TGI (CAKI-1): > 100 µM
CC50 (CAKI-1; [2]): > 100 µM
GI50 (RXF 393): 13.5 µM
TGI (RXF 393): 31.5 µM
CC50 (RXF 393; [2]): 73.4 µM
GI50 (SN12C): 14.6 µM
TGI (SN12C): 42.9 µM
CC50 (SN12C; [2]): > 100 µM
GI50 (UO-31): 3.12 µM
TGI (UO-31): 84.5 µM
CC50 (UO-31; [2]): > 100 µM
GI50 [1]: 13.3 µM
TGI [1]: 41.7 µM
CC50 [1, 2]: > 100 µM
